Published values collected from several papers.
Each line is one published result; the experiments were not run side by side.
Target: Myotonin-protein kinase (DMPK, Homo sapiens, UniProt Q09013)

`Cc1ccc(Nc2nccc(N(C)c3ccc4c(C)n(C)nc4c3)n2)cc1S(N)(=O)=O` has an inhibition of -15% (enzyme activity; inhibitor; 0.3 µM).
`CCC1(CC)NC(=O)c2c(c3ccc(Cl)c(Cl)c3n2C)C1C#N` (stereo not shown) gave a ΔTm of 0.2 °C (thermal stability; DSF; 10 µM).
For `Cc1ccc(C(=O)Nc2ccc(CN3CCN(C)CC3)c(C(F)(F)F)c2)cc1C#Cc1cnc2cccnn12`, the remaining activity was 100% (enzyme activity; inhibitor; 23.5 nM).
For `CS(=O)(=O)c1cc(C2(NC(=O)c3cncc4c3cnn4-c3ccc(F)cc3)CC2)ccn1`, the remaining binding was 99% (cell-free assay; competition with immobilised ligand; 1 µM).
For `COc1cc2c(Nc3ccc(Br)cc3F)ncnc2cc1OCC1CCN(C)CC1`, the remaining signal was 94.6% (cell-free assay; 0.5 µM).
With `Cc1nc(C2CCN(C(=O)c3ccc(OC(F)(F)F)cc3N)CC2)c2ncc(N3CCN(C)CC3)cc2n1` the remaining binding was 100% (cell-free assay; competition with immobilised ligand; 1 µM).
With `O=C1NC(=O)c2cc(Nc3ccc(F)cc3)c(Nc3ccc(F)cc3)cc21` the remaining signal was 108% (cell-free assay; 0.5 µM).
`CC(C)CC(=O)N1CCc2nc(-c3ccc(Br)cc3)nc(N(C)Cc3ccccc3)c2C1` has a remaining binding of 87% (cell-free assay; competition with immobilised ligand; 0.1 µM).
With `CC(C)(C)c1nc2c(s1)c1nc(N)ncc1c1ccc(NS(=O)(=O)c3c(F)cccc3F)c(F)c12` the remaining activity was 95% (enzyme activity; inhibitor; radiometric; 1 µM).
With `CN(C)C(=O)Cn1cc(-c2nc([C@@](C)(c3ccc(-c4cnc(N)nc4)cc3)C3CC3)no2)cn1` the remaining binding was 100% (cell-free assay; competition with immobilised ligand; 1 µM).
`N#CC1c2c([nH]c3c(Cl)c(Cl)ccc23)C(=O)NC12CCCCC2` (racemic) has a ΔTm of -0.6 °C (thermal stability; DSF; 10 µM).
`O=C(NCc1ncc(C(F)(F)F)cc1Cl)c1ccc2c(c1)C1(CCS(=O)(=O)CC1)[C@@H](C1CC1)N2S(=O)(=O)c1ccc(F)cc1` gave a remaining binding of 86% (cell-free assay; competition with immobilised ligand; 1 µM).
`Cc1cnc(NC2CCOCC2)nc1-n1cnc(C(=O)NC(CN)c2cc(F)cc(Cl)c2)c1` (stereo not shown) gave a remaining activity of 95% (enzyme activity; inhibitor; radiometric; 1 µM).
With `C=CC(=O)Nc1cc(Nc2nccc(Nc3cc(Cl)c(F)cc3C(C)(C)O)n2)c(OC)cc1N1CC[C@@H](N(C)C)C1` the inhibition was 11% (enzyme activity; inhibitor; 1 µM).
`C#Cc1cccc(Nc2ncnc3cc(OCCOC)c(OCCOC)cc23)c1` gave a remaining signal of 96.9% (cell-free assay; 0.5 µM).
`CCCOc1ccc(OC)c(F)c1C(=O)c1ccc(C(=O)N[C@@H]2CNC[C@H]2NC(=O)c2ccc3[nH]ncc3c2)cc1` gave a remaining activity of 93% (enzyme activity; inhibitor; 10 µM).
The remaining binding of `CC(=O)N1CCC(c2ccc(C(=O)NC(=N)N)cc2C(F)(F)F)CC1` is reported as 100% (cell-free assay; competition with immobilised ligand; 1 µM).
`Cn1c2c(c3ccc(Cl)c(Cl)c31)C(C#N)C1(CCOCC1)NC2=O` (stereo not shown) gave a ΔTm of 0 °C (thermal stability; DSF; 10 µM).
For `O=C(O)c1cc(-c2ccc(C3CCNCC3)cc2)c2ccc(-c3ccc(C(F)(F)F)cc3)cc2c1`, the remaining binding was 100% (cell-free assay; competition with immobilised ligand; 1 µM).
For `CCOc1cc(-c2nncn2C)ccc1Nc1ncc2cc(C)nc(NCC(C)(C)C)c2n1`, the inhibition was ≤ 15% (cell-free assay; TR-FRET; 1 µM).
With `Cn1c2c(c3ccc(Cl)c(Cl)c31)C(C#N)C1(CCCC1)NC2=O` (stereo not shown) the ΔTm was -0.2 °C (thermal stability; DSF; 10 µM).
`CCCS(=O)(=O)Nc1ccc(F)c(C(=O)c2c[nH]c3ncc(-c4ccc(Cl)cc4)cc23)c1F` gave an inhibition of < 10% (enzyme activity; inhibitor; 1 µM).
The remaining binding of `COc1ccc2c(O[C@@H]3C[C@H]4C(=O)N[C@]5(C(=O)O)CC5/C=C\CCCCC[C@H](NC(=O)OC5CCCC5)C(=O)N4C3)cc(-c3csc(NC(=O)C(C)C)n3)nc2c1C` (stereo partly shown) is reported as 83% (cell-free assay; competition with immobilised ligand; 1 µM).
The inhibition of `CNC(=O)c1cc(Oc2ccc(NC(=O)Nc3ccc(Cl)c(C(F)(F)F)c3)cc2)ccn1` is reported as -16% (enzyme activity; inhibitor; 10 µM).
`Cn1c2c(c3ccc(Cl)c(Cl)c31)C(C#N)C(C)(C)NC2=O` (stereo not shown) has a ΔTm of 0.4 °C (thermal stability; DSF; 10 µM).
`Cc1sc(C(=O)NC2COC2)cc1-n1cc(NC(=O)Nc2c(F)cccc2Cl)cn1` has a remaining activity of 95.2% (enzyme activity; inhibitor; 10 µM).
The ΔTm of `CC1(C)NC(=O)c2[nH]c3c(Cl)c(Cl)ccc3c2C1C#N` (stereo not shown) is reported as 1 °C (thermal stability; DSF; 10 µM).
`CCN(CC)CCNC(=O)c1c(C)[nH]c(/C=C2\C(=O)Nc3ccc(F)cc32)c1C` gave an inhibition of -5% (enzyme activity; inhibitor; 10 µM).
